Source: ChEMBL document CHEMBL3425427, “Pyrido[4,3-e][1,2,4]triazolo[4,3-a]pyrazines as Selective, Brain Penetrant Phosphodiesterase 2 (PDE2) Inhibitors” (ACS Med Chem Lett, 2015)
Calls of active or inactive are those of the source. The rule behind the calls is not given here.

Key:
[1] = Drug metabolism in human liver microsomes at 1 uM incubated for 15 mins at 37 degC; assay type: ADME; conditions: read-out: Drug metabolism
Method in brief: (§1)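 Compound at 1 μM incubated 15 min at 37 °C with human or rat liver microsomes; read-out is percent metabolized.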

[2] = Ratio of drug level in brain to plasma of Sprague-Dawley rat at 10 mg/kg, sc after 1 hr; assay type: ADME, organism-based; set-up: dose 10 mg/kg, route subcutaneous; conditions: read-out: BPR
Method in brief: (§2)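 Fed male Sprague-Dawley rats, n = 2 per time point, given 10 mg/kg s.c. in 20% HPβCD at pH 3.5−4. Brain and plasma levels taken 1 h after dosing; brain-to-plasma ratio computed from these.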

[3] = Drug level in Sprague-Dawley rat brain homogenates at 10 mg/kg, sc after 1 hr; assay type: ADME, organism-based; set-up: dose 10 mg/kg, route subcutaneous; conditions: read-out: Drug uptake; method in brief: as §2
[4] = Drug metabolism in rat liver microsomes at 1 uM incubated for 15 mins at 37 degC; assay type: ADME; conditions: read-out: Drug metabolism; method in brief: as §1
[5] = system: Rattus norvegicus; test: In vivo PDE2 occupancy in Wistar rat assessed as inhibition of specific binding of [3H]-4-((1-(5-butoxypyridin-3-yl)-4-methyl-[1,2,4]triazolo[4,3-a]quinoxalin-8-yl)methyl)morpholine radiotracer at 10 mg/kg, sc and pre-treated with 2.5 mg/kg, sc PDE10 inhibitor MP10; assay type: functional
[6] = Unbound fraction in Sprague-Dawley rat brain homogenates at 10 mg/kg, sc after 5 hrs at 37 degC by rapid equilibrium dialysis; assay type: ADME, organism-based; set-up: dose 10 mg/kg, route subcutaneous; conditions: brain homogenate
Method in brief: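 Unbound fraction measured in rat brain homogenate by rapid equilibrium dialysis, 5 h incubation at 37 °C.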

[7] = target: T1, cAMP and cAMP-inhibited cGMP 3',5'-cyclic phosphodiesterase 10A (Rattus norvegicus, UniProt Q9QYJ6); test: Inhibition of 6-His-tagged rat recombinant PDE10A expressed in Sf9 cells using [3H]cAMP incubated for 60 mins by scintillation proximity assay
T1 sequence (Q9QYJ6 whole entry): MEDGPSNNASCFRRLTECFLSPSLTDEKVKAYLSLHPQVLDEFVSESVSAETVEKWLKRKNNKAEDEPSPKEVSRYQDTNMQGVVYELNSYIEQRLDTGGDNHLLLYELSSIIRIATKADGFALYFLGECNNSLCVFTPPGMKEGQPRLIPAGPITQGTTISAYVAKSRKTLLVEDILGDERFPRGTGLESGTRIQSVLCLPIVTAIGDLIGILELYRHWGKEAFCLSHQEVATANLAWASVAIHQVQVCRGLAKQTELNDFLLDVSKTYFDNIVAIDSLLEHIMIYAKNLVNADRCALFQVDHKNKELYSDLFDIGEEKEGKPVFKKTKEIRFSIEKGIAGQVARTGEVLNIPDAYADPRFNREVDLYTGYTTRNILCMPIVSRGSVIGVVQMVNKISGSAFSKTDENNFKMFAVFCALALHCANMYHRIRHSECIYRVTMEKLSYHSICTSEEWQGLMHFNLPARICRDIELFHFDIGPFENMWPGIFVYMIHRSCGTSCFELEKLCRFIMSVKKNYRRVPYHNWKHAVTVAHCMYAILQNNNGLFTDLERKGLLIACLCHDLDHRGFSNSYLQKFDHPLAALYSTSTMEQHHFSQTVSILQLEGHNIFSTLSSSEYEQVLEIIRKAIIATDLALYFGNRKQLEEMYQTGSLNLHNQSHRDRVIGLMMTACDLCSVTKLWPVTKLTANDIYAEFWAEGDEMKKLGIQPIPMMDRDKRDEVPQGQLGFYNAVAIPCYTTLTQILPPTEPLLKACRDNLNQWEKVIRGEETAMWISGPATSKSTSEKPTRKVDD

[8] = system: Rattus norvegicus; test: In vivo PDE2 occupancy in Wistar rat assessed as inhibition of specific binding of [3H]-4-((1-(5-butoxypyridin-3-yl)-4-methyl-[1,2,4]triazolo[4,3-a]quinoxalin-8-yl)methyl)morpholine radiotracer up to 10 mg/kg, po and pre-treated with 2.5 mg/kg, sc PDE10 inhibitor MP10; assay type: functional, organism-based
[9] = system: Rattus norvegicus; test: In vivo PDE2 occupancy in Wistar rat assessed as inhibition of specific binding of [3H]-4-((1-(5-butoxypyridin-3-yl)-4-methyl-[1,2,4]triazolo[4,3-a]quinoxalin-8-yl)methyl)morpholine radiotracer and pre-treated with 2.5 mg/kg, sc PDE10 inhibitor MP10; assay type: functional; conditions: route subcutaneous
[10] = Dissociation constant, pKa of the compound; assay type: physicochemical

Structure (SMILES)	metabolised at 0.25 h, 1 µM [1] [%]	Kp at 1 h [2]	concentration at 1 h [3] [ng/g]	metabolised at 0.25 h, 1 µM [4] [%]	Occ [5] [%]	fraction unbound at 5 h [6]	IC50 [7] [µM]	Activity [8]	ED50 [9] [mg/kg]	pKa [10]
CCCCOc1cncc(-c2nnc3c(C)nc4ccncc4n23)c1	6	0.61	789	46	23	> 0.3	–	–	–	–
CCCOCc1ccc(Cl)c(-c2nnc3c(C)nc4ccncc4n23)c1	78	0.98	895	98	–	0.1	3.89	–	–	–
Cc1nc2ccncc2n2c(-c3cc(COCC(F)(F)F)ccc3Cl)nnc12	12	1.1	370	77	–	0.1	–	inactive	3.6	–
CCCCOc1ccc(Cl)c(-c2nnc3c(C)nc4ccncc4n23)c1	34	0.69	807	98	–	0.026	–	–	–	–
Cc1nc2cccnc2n2c(-c3ccccc3Cl)nnc12	–	–	–	–	–	–	–	–	–	1
